A short description of data set [1]: Cytotoxicity against African green monkey BGM cells assessed as reduction in cell viability after 5 days by MTS/PMS based microscopic analysis. Particulars: chlorocebus aethiops. In a few lines:
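Uninfected BGM cells (2.5 × 10^4 cells/well, adhered overnight) exposed to compound dilution series in MEM with 2% FBS at 37 °C, 5% CO2; metabolic activity read by MTS/PMS, with microscopic check of monolayer morphology. CC50 = concentration reducing overall metabolic activity by 50%, by logarithmic interpolation.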

For a further data set, the system named is Chikungunya virus. Put plainly: Antiviral activity against Chikungunya virus Indian Ocean 899 infected in African green monkey BGM cells assessed as inhibition of virus-induced cytopathic effect after 5 days by MTS/PMS based […] analysis. It is filed as functional, organism-based. Conditions: Indian Ocean 899, BGM, 120 h. (Damage to the host cells serves as the signal in cytopathic effect assays.)

Some results are limits rather than exact numbers.

In general, CC50 refers to the concentration at which the toxic effect on the cells reaches its halfway point. As a reminder, the EC50 is the concentration needed to bring the measured effect to its halfway point. On to `CCC/C=C/C=C/C(=O)O[C@H]1/C(=C/C(=O)OC)C[C@H]2C[C@H]([C@@H](C)O)OC(=O)C[C@H](O)C[C@@H]3C[C@H](O)C(C)(C)[C@](O)(C[C@@H]4C/C(=C/C(=O)OC)C[C@H](/C=C/C(C)(C)[C@]1(O)O2)O4)O3`, for which the CC50 at 120 h in data set [1] is greater than 96 µM. The EC50 in the data set with Chikungunya virus is greater than 96 µM.
Regarding `C=C1C[C@H]2C[C@@H]3O[C@@H](CCC3(C)C)C[C@@H](O)CC(=O)O[C@@H](CO)C[C@@H]3C/C(=C\C(=O)OC)[C@H](OC(=O)CCCCCCC)[C@@](O)(O3)C(C)(C)/C=C/[C@@H](C1)O2`, in the data set on Chikungunya virus, the EC50 was determined as 0.35 µM.
Still for that read-out and setting: in the case of `CCC/C=C/C=C/C(=O)O[C@H]1/C(=C/C(=O)OC)C[C@H]2C[C@H]([C@@H](C)O)OC(=O)C[C@H](O)C[C@@H]3C[C@H](OC(C)=O)C(C)(C)[C@](O)(C[C@@H]4C/C(=C/C(=O)OC)C[C@H](/C=C/C(C)(C)[C@]1(O)O2)O4)O3` [BRYOSTATIN 1] it was greater than 96 µM.

Values taken from ChEMBL document CHEMBL4477155, “Simplified Bryostatin Analogues Protect Cells from Chikungunya Virus-Induced Cell Death” (J Nat Prod, 2016).
